The source made the active and inactive calls. The rule behind the calls is not given here.
Experiments:
[1] = Antiproliferative activity against human Molt4/C8 cells after 72 hrs by coulter counting analysis; assay type: functional, cell-based; conditions: MOLT-4, 72 h
Outline: (§1)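 Cells exposed to a range of concentrations in RPMI 1640 at 37°C for 72 h. Surviving cells counted by Coulter counter. IC50 taken from concentration-response curves, mean ± SD of at least three independent experiments.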

[2] = Cytotoxicity against human NALM6 cells assessed as dead cells at 1 uM after 24 hrs; assay type: functional, NALM-6
Outline: (§2)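 Dienones added as DMSO solutions to cells in RPMI medium and incubated 24 h at 37°C. Cytotoxicity was scored as cell-membrane disruption by propidium iodide staining and expressed as percentage of dead cells, averaged over three independent experiments.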

LAPC4 = assay: Cytotoxicity against human LAPC4 cells assessed as dead cells at 1 uM after 24 hrs; assay type: functional; outline: as §2
CCRF-CEM [3] = assay: Cytotoxicity against human CEM cells assessed as dead cells at 1 uM after 24 hrs; assay type: functional; outline: as §2
HCC70 = assay: Cytotoxicity against human HCC70 cells assessed as dead cells at 1 uM after 24 hrs; assay type: functional; outline: as §2
DU-145 = assay: Cytotoxicity against human DU145 cells assessed as dead cells at 1 uM after 24 hrs; assay type: functional; outline: as §2
CCRF-CEM [4] = assay: Cytotoxicity against human CEM T-lymphocytes assessed as mitochondrial membrane depolarization at 1 uM after 8 hrs by JC-1 red/green staining analysis; assay type: functional, cell-based
Outline: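 CEM cells (RPMI-1640, 10% FBS, 50,000 per well) were exposed to 1 μM compound for 8 h at 37°C, 5% CO2, in triplicate. They were then stained with 2 μM JC-1; the red signal marks polarized mitochondria and the green signal marks depolarized ones. Green-emitting cells were counted by flow cytometry, about 10,000 events. Controls: untreated, DMSO and CCCP 50 μM.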

YT = assay: Cytotoxicity against human YT cells assessed as dead cells at 1 uM after 24 hrs; assay type: functional; outline: as §2
EL4 = assay: Cytotoxicity against mouse EL4 cells assessed as dead cells at 1 uM after 24 hrs; assay type: functional; outline: as §2
[5] = Cytotoxicity against human HuT-102 cells assessed as dead cells at 1 uM after 24 hrs; assay type: functional; outline: as §2
Raji = assay: Cytotoxicity against human Raji cells assessed as dead cells at 1 uM after 24 hrs; assay type: functional; outline: as §2
HeLa = assay: Antiproliferative activity against human HeLa cells after 72 hrs by coulter counting analysis; assay type: functional, cell-based; outline: as §1
CCRF-CEM [6] = assay: Induction of apoptosis in human CEM T-lymphocytes assessed as necrotic cells at 1 uM after 24 hrs by Annexin V/propidium iodide staining-based FITC analysis (reference value: 0.2%); assay type: functional
CCRF-CEM [7] = assay: Induction of apoptosis in human CEM T-lymphocytes assessed as viable at necrotic cell stage at 1 uM after 8 hrs by flow cytometric analysis (reference value: 95.7%); assay type: functional
CCRF-CEM [8] = assay: Induction of apoptosis in human CEM T-lymphocytes assessed as viable cells at 1 uM after 24 hrs by Annexin V/propidium iodide staining-based FITC analysis (reference value: 93.4%); assay type: functional; conditions: read-out: Activity
Ramos = assay: Cytotoxicity against human Ramos cells assessed as dead cells at 1 uM after 24 hrs; assay type: functional; outline: as §2
[9] = Cytotoxicity against human 22Rvl cells assessed as dead cells at 1 uM after 24 hrs; assay type: functional; outline: as §2
CCRF-CEM [10] = assay: Induction of apoptosis in human CEM T-lymphocytes assessed as early apoptotic cells at 1 uM after 24 hrs by Annexin V/propidium iodide staining-based FITC analysis (reference value: 5.6%); assay type: functional
[11] = Cytotoxicity against human SupT1 cells assessed as dead cells at 1 uM after 24 hrs; assay type: functional, SUP-T1; outline: as §2
HS27 = assay: Cytotoxicity against human HS27 cells assessed as dead cells at 1 uM after 24 hrs; assay type: cell-based; conditions: hs27, 24 h
Outline: (§3)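 Compounds added from DMSO solutions to cells in medium (RPMI; DMEM for Hs-27 fibroblasts) and incubated 24 h at 37°C. Membrane disruption scored by propidium iodide uptake. Result is percentage of dead cells, average of three independent experiments.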

CCRF-CEM [12] = assay: Induction of apoptosis in human CEM T-lymphocytes assessed as late apoptotic at necrotic cell stage at 1 uM after 8 hrs by flow cytometric analysis (reference value: 0%); assay type: functional
CCRF-CEM [13] = assay: Induction of apoptosis in human CEM T-lymphocytes assessed as late apoptotic cells at 1 uM after 24 hrs by Annexin V/propidium iodide staining-based FITC analysis (reference value: 0.8%); assay type: functional
[14] = Cytotoxicity against human MDA231 cells assessed as dead cells at 1 uM after 24 hrs; assay type: functional, MDA-MB-231; outline: as §2
Jurkat = assay: Cytotoxicity against human Jurkat cells assessed as dead cells at 1 uM after 24 hrs; assay type: functional; outline: as §2
CCRF-CEM [15] = assay: Antiproliferative activity against human CEM cells after 72 hrs by coulter counting analysis; assay type: functional, cell-based; outline: as §1
L1210 = assay: Antiproliferative activity against mouse L1210 cells after 72 hrs by coulter counting analysis; assay type: functional, cell-based; conditions: L1210, 72 h
[16] = Cytotoxicity against human MCF10A cells assessed as dead cells at 1 uM after 24 hrs; assay type: cell-based; conditions: mcf-10a; outline: as §3
MCF7 = assay: Cytotoxicity against human MCF7 cells assessed as dead cells at 1 uM after 24 hrs; assay type: functional; outline: as §2
BJAB = assay: Cytotoxicity against human BJAB cells assessed as dead cells at 1 uM after 24 hrs; assay type: functional; outline: as §2
CCRF-CEM [17] = assay: Induction of apoptosis in human CEM T-lymphocytes assessed as caspase3 activation at necrotic cell stage at 1 uM after 8 hrs by flow cytometric analysis (reference value: 0%); assay type: functional
CCRF-CEM [18] = assay: Induction of apoptosis in human CEM T-lymphocytes assessed as early apoptotic at necrotic cell stage at 1 uM after 8 hrs by flow cytometric analysis (reference value: 4.3%); assay type: functional
[19] = Cytotoxicity against human MOLT3 cells assessed as dead cells at 1 uM after 24 hrs; assay type: functional, MOLT-3; outline: as §2
KM12 = assay: Cytotoxicity against human KM12 cells assessed as inhibition of tumor growth after 24 hrs; assay type: functional, cell-based; conditions: KM12, 24 h
COLO 205 [20] = assay: Ratio of 5-fluorouracil IC50 to compound IC50 for human COLO205 cells; assay type: functional; conditions: pooled result: one value given for 5 cell lines, strains, targets or settings
[21] = Antileukemic activity against human RPMI8226 cells assessed as inhibition of tumor growth after 24 hrs; assay type: functional, cell-based; conditions: rpmi-8226
[22] = Cytotoxicity against human NCI60 cells assessed as inhibition of tumor growth after 24 hrs; assay type: functional, cell-based; conditions: NCI60, 24 h
HCC 2998 = assay: Cytotoxicity against human HCC2998 cells assessed as inhibition of tumor growth after 24 hrs; assay type: functional, cell-based; conditions: HCC 2998, 24 h
MOLT-4 [23] = assay: Ratio of melphalan IC50 to compound IC50 for human Molt4/C8 cells; assay type: functional; conditions: pooled result: one value given for 4 cell lines, strains, targets or settings
COLO 205 [24] = assay: Cytotoxicity against human COLO205 cells assessed as inhibition of tumor growth after 24 hrs; assay type: functional, cell-based; conditions: COLO 205, 24 h
[25] = Cytotoxicity against human HCT15 cells assessed as inhibition of tumor growth after 24 hrs; assay type: functional, cell-based; conditions: HCT-15, 24 h
RPMI-8226 = assay: Ratio of melphalan IC50 to compound IC50 for human RPMI8226 cells; assay type: functional; conditions: pooled result: one value given for 3 cell lines, strains, targets or settings
SR = assay: Antileukemic activity against human SR cells assessed as inhibition of tumor growth after 24 hrs; assay type: functional, cell-based
MOLT-4 [26] = assay: Ratio of curcumin IC50 to compound IC50 for human Molt4/C8 cells; assay type: functional; conditions: pooled result: one value given for 4 cell lines, strains, targets or settings
HL-60(TB) = assay: Antileukemic activity against human HL-60(TB) cells assessed as inhibition of tumor growth after 24 hrs; assay type: functional, cell-based; conditions: HL-60, 24 h
SW-620 = assay: Cytotoxicity against human SW620 cells assessed as inhibition of tumor growth after 24 hrs; assay type: functional, cell-based; conditions: SW-620, 24 h
K562 = assay: Antileukemic activity against human K562 cells assessed as inhibition of tumor growth after 24 hrs; assay type: functional, cell-based; conditions: K562, 24 h

## COc1ccc(/C=C2/CN(C(=O)CC(=O)N3C/C(=C\c4ccc(OC)c(OC)c4)C(=O)/C(=C/c4ccc(OC)c(OC)c4)C3)C/C(=C\c3ccc(OC)c(OC)c3)C2=O)cc1OC
[1]
  IC50: 388 nM
[2]
  Activity: 63.9%
LAPC4
  Activity: 20.6%
CCRF-CEM [3]
  Activity: 77.6%
HCC70
  Activity: 2.1%
DU-145
  Activity: 67.4%
CCRF-CEM [4]
  Activity: Active
YT
  Activity: 32.3%
EL4
  Activity: 43.7%
[5]
  Activity: 51.6%
Raji
  Activity: 50.8%
HeLa
  IC50: 370 nM
CCRF-CEM [6]
  Activity: 3.9%
CCRF-CEM [7]
  Activity: 87.7%
CCRF-CEM [8]
  viability at 1 µM: 2.5%
Ramos
  Activity: 88.6%
[9]
  Activity: 2%
CCRF-CEM [10]
  Activity: 70.2%
[11]
  Activity: 31%
HS27
  Activity: 6.4%
CCRF-CEM [12]
  Activity: 0%
CCRF-CEM [13]
  Activity: 23.3%
[14]
  Activity: 1.8%
Jurkat
  Activity: 83.9%
CCRF-CEM [15]
  IC50: 348 nM
L1210
  IC50: 378 nM
[16]
  Activity: 6.1%
MCF7
  Activity: 23%
BJAB
  Activity: 61%
CCRF-CEM [17]
  Activity: 0%
CCRF-CEM [18]
  Activity: 12.3%
[19]
  Activity: 2.6%

## COc1ccc(/C=C2\CN(C(=O)C(=O)N3C/C(=C\c4ccc(OC)c(OC)c4)C(=O)/C(=C/c4ccc(OC)c(OC)c4)C3)C/C(=C\c3ccc(OC)c(OC)c3)C2=O)cc1OC
[1]
  IC50: 779 nM
[2]
  Activity: 60.7%
LAPC4
  Activity: 35.4%
CCRF-CEM [3]
  Activity: 88.1%
HCC70
  Activity: 3.9%
DU-145
  Activity: 45.7%
CCRF-CEM [4]
  Activity: Active
YT
  Activity: 39.2%
EL4
  Activity: 46.5%
[5]
  Activity: 50.9%
Raji
  Activity: 56.3%
HeLa
  IC50: 4430 nM
CCRF-CEM [6]
  Activity: 33.8%
CCRF-CEM [7]
  Activity: 91%
CCRF-CEM [8]
  viability at 1 µM: 15.4%
Ramos
  Activity: 87.4%
[9]
  Activity: 38.2%
CCRF-CEM [10]
  Activity: 12.8%
[11]
  Activity: 33%
HS27
  Activity: 10.2%
CCRF-CEM [12]
  Activity: 0%
CCRF-CEM [13]
  Activity: 38%
[14]
  Activity: 4.6%
Jurkat
  Activity: 84.8%
CCRF-CEM [15]
  IC50: 4360 nM
L1210
  IC50: 6310 nM
[16]
  Activity: 5.8%
MCF7
  Activity: 17.7%
BJAB
  Activity: 62.8%
CCRF-CEM [17]
  Activity: 0%
CCRF-CEM [18]
  Activity: 9%
[19]
  Activity: 31.8%

## COc1cc(/C=C2/CN(C(=O)CC(=O)N3C/C(=C\c4cc(OC)c(OC)c(OC)c4)C(=O)/C(=C/c4cc(OC)c(OC)c(OC)c4)C3)C/C(=C\c3cc(OC)c(OC)c(OC)c3)C2=O)cc(OC)c1OC
[1]
  IC50: 60 nM
KM12
  IC50: 40 nM
COLO 205 [20]
  Ratio IC50: 141
[21]
  IC50: 50 nM
[22]
  IC50: 50 nM
HCC 2998
  IC50: 100 nM
HeLa
  IC50: 216 nM
MOLT-4 [23]
  Ratio IC50: 14.2
COLO 205 [24]
  IC50: 60 nM
[25]
  IC50: 30 nM
RPMI-8226
  Ratio IC50: 1890
SR
  IC50: 10 nM
MOLT-4 [26]
  Ratio IC50: 66.8
HL-60(TB)
  IC50: 40 nM
SW-620
  IC50: 50 nM
CCRF-CEM [15]
  IC50: 284 nM
K562
  IC50: 30 nM
L1210
  IC50: 214 nM

## COc1cc(/C=C2\CN(C(=O)C(=O)N3C/C(=C\c4cc(OC)c(OC)c(OC)c4)C(=O)/C(=C/c4cc(OC)c(OC)c(OC)c4)C3)C/C(=C\c3cc(OC)c(OC)c(OC)c3)C2=O)cc(OC)c1OC
[1]
  IC50: 47 nM
KM12
  IC50: 60 nM
[2]
  Activity: 67.6%
COLO 205 [20]
  Ratio IC50: 121
LAPC4
  Activity: 9.7%
CCRF-CEM [3]
  Activity: 84.1%
HCC70
  Activity: 7.3%
DU-145
  Activity: 41.3%
YT
  Activity: 13%
[21]
  IC50: 20 nM
EL4
  Activity: 33.8%
[5]
  Activity: 50.5%
Raji
  Activity: 55.7%
[22]
  IC50: 60 nM
HCC 2998
  IC50: 100 nM
HeLa
  IC50: 246 nM
MOLT-4 [23]
  Ratio IC50: 13.5
Ramos
  Activity: 65.1%
[9]
  Activity: 3.4%
COLO 205 [24]
  IC50: 70 nM
[25]
  IC50: 70 nM
[11]
  Activity: 38.2%
RPMI-8226
  Ratio IC50: 1418
HS27
  Activity: 15.4%
SR
  IC50: 20 nM
MOLT-4 [26]
  Ratio IC50: 63.8
[14]
  Activity: 4.7%
Jurkat
  Activity: 78.7%
HL-60(TB)
  IC50: 70 nM
SW-620
  IC50: 30 nM
CCRF-CEM [15]
  IC50: 325 nM
K562
  IC50: 30 nM
L1210
  IC50: 182 nM
[16]
  Activity: 7.6%
MCF7
  Activity: 43.2%
BJAB
  Activity: 60.9%
[19]
  Activity: 30.3%
